In ChEMBL document CHEMBL1764956, “Inhibitory effects of Mannich bases of heterocyclic chalcones on NO production by activated RAW 264.7 macrophages and superoxide anion generation and elastase release by activated human neutrophils” (Bioorg Med Chem, 2011):

What was measured:
RAW264.7 [1] = assay: Inhibition of LPS/IFNgamma-induced NO production in mouse RAW264.7 cells after 24 hrs by Griess reagent method; assay type: functional, cell-based; conditions: RAW264.7, 24 h
Procedure, shortened: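 RAW 264.7 cells grown to confluence in 96-well plates (~200,000 cells/well), then given fresh medium with LPS (1 µg mL-1) plus IFN-γ (50 U mL-1); compounds added together with stimulus. Nitrite in medium read at 24 h: Griess reagent (1% sulfanilamide, 0.1% naphthylenediamine, 5% phosphoric acid), OD550, against sodium nitrite standards made in medium. IC50 = 50% inhibition.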

Neutrophil [2] = assay: Inhibition of FMLP/CB-stimulated elastase release in human neutrophils at 30 uM treated for 5 mins before FMLP/CB challenge using MeO-Suc-Ala-Ala-Pro-Val-p-nitroanilide as a substrate relative to control; assay type: functional
Procedure, shortened: (§1)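 Human neutrophils (6×10^5/ml) with 100 µM MeO-Suc-Ala-Ala-Pro-Val-p-nitroanilide, equilibrated 37 °C 2 min, drug 5 min, then activated by 100 nM FMLP plus 0.5 µg/ml cytochalasin B. Absorbance at 405 nm monitored continuously. Expressed as % of release in drug-free FMLP/CB control. Mean ± S.E.M., n = 3–4; IC50 = 50% inhibition.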

RAW264.7 [3] = assay: Cytotoxicity against mouse RAW264.7 cells assessed as cell viability after 4 hrs by MTT assay; assay type: cell-based; conditions: RAW264.7, 4 h
Procedure, shortened: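 RAW 264.7 macrophages (ATCC) grown in DMEM with 10% heat-inactivated FCS and penicillin/streptomycin at 37 °C, 5% CO2, in 96-well plates. Cells incubated with MTT (5 mg mL-1) for 4 h at 37 °C. Formazan dissolved in acid-SDS. Viability taken from mitochondria-dependent MTT reduction.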

Neutrophil [4] = assay: Inhibition of FMLP/CB-stimulated superoxide anion generation in human neutrophils treated for 5 mins before FMLP and CB challenge for 10 mins and 3 mins respectively by spectrophotometer analysis; assay type: functional, cell-based
Procedure, shortened: (§2)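 Human neutrophils in Ca2+-free HBSS pH 7.4 plus 0.5 mg/ml ferricytochrome c and 1 mM Ca2+. Equilibrated 37 °C 2 min, drug 5 min, cytochalasin B (1 µg/ml) 3 min, then 100 nM FMLP 10 min. SOD-inhibitable ferricytochrome c reduction followed at 550 nm with stirring. Mean ± S.E.M., n = 3–4; IC50 = 50% inhibition.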

Neutrophil [5] = assay: Inhibition of FMLP/CB-stimulated elastase release in human neutrophils treated for 5 mins before FMLP/CB challenge using MeO-Suc-Ala-Ala-Pro-Val-p-nitroanilide as a substrate; assay type: functional, cell-based; procedure, shortened: as §1
Neutrophil [6] = assay: Inhibition of FMLP/CB-stimulated superoxide anion generation in human neutrophils at 30 uM treated for 5 mins before FMLP and CB challenge for 10 mins and 3 mins respectively by spectrophotometer analysis relative to control; assay type: functional; procedure, shortened: as §2
Neutrophil [7] = assay: Inhibition of FLMP-stimulated Ca2+ mobilization in human neutrophils assessed as maximum intracellular Ca2+ concentration at 10 uM treated for 5 mins before stimulation by fluo-3 AM-based spectrofluorometry; assay type: functional
Procedure, shortened: (§3)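 Human neutrophils (dextran sedimentation, Ficoll Hypaque, hypotonic erythrocyte lysis; >98% viable) loaded with 2 µM fluo-3 AM, 37 °C, 45 min, washed, 3×10^6 cells/ml in Ca2+-free HBSS. Stimulated with 0.1 µM FMLP with 1 mM Ca2+, 37 °C, stirring; ex 488/em 520 nm. [Ca2+]i = Kd[(F−Fmin)/(Fmax−F)], Fmax with 0.05% Triton X-100, Fmin with 20 mM EGTA. Mean ± SEM.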

Neutrophil [8] = assay: Inhibition of FLMP-stimulated Ca2+ mobilization in human neutrophils assessed as time required to decrease half of Ca2+ at 10 uM treated for 5 mins before FLMP challenge by fluo-3 AM-based spectrofluorometry; assay type: functional, cell-based; procedure, shortened: as §3

SMILES | IC50 (RAW264.7 [1]) | IC50 (Neutrophil [4]) | IC50 (Neutrophil [5]) | inhibition at 30 µM (Neutrophil [2]) | IC50 (RAW264.7 [3]) | inhibition at 30 µM (Neutrophil [6]) | Activity (Neutrophil [7]) | T1/2 (Neutrophil [8])
O=C(/C=C/c1ccncc1)c1ccc(O)c(CN2CCOCC2)c1 | 4.14 µM | 8.85 µM | 13.7 µM | – | 111 µM | – | – | –
COc1ccc(/C=C/C(=O)c2cc(CN3CCOCC3)c(OC)cc2O)cc1 | 3.35 µM | 5.77 µM | – | – | 1860 µM | – | – | –
Cc1ccsc1/C=C/C(=O)c1cc(CN2CCOCC2)c(O)c(CN2CCOCC2)c1 | 0.44 µM | – | – | 15.4% | 56.9 µM | 33.8% | – | –
CCOc1cc(O)c(C(=O)/C=C/c2cccnc2)cc1CN1CCOCC1 | 15.4 µM | 2.42 µM | 3.48 µM | – | 4.46 µM | – | – | –
COc1ccc(/C=C/C(=O)c2cccs2)c(CN2CCCCC2)c1O | – | 8.32 µM | – | – | – | – | – | –
COc1cc(O)c(C(=O)/C=C/c2cccnc2)cc1CN1CCOCC1 | 11.8 µM | 2.65 µM | 4.52 µM | – | 2810 µM | – | – | –
COc1ccc(/C=C/C(=O)c2cccnc2)c(CN2CCCCC2)c1O | – | 13 µM | 20.1 µM | – | – | – | – | –
COc1ccccc1OC(=O)CNC(=O)Cc1ccc(C(=O)c2ccc(C)cc2)n1C [AMTOLMETIN GUACIL] | 51.3 µM | – | – | – | – | – | – | –
CC(C)Oc1cc(O)c(C(=O)/C=C/c2cccs2)cc1CN1CCOCC1 | 0.23 µM | 19.4 µM | – | – | 47.7 µM | – | – | –
O=S(=O)(F)Cc1ccccc1 [PHENYLMETHYLSULFONYLFLUORIDE] | – | – | 95 µM | – | – | – | – | –
CCOc1cc(O)c(C(=O)/C=C/c2ccc(C)o2)cc1CN1CCOCC1 | 10.5 µM | 19.9 µM | – | – | 91.3 µM | – | – | –
COc1ccc(/C=C/C(=O)c2ccco2)c(CN2CCCCC2)c1O | – | 4.18 µM | – | – | – | – | – | –
CCOc1cc(O)c(C(=O)/C=C/c2ccccn2)cc1CN1CCOCC1 | 15.1 µM | 0.89 µM | 1.24 µM | – | 0.18 µM | – | – | –
COc1cc(O)c(C(=O)/C=C/c2cccs2)cc1CN1CCOCC1 | 3.61 µM | 10.2 µM | – | – | 148 µM | – | – | –
c1ccc2c(c1)[I+]c1ccccc1-2 [DIPHENYLENEIODONIUM] | – | 1.02 µM | – | – | – | – | – | –
COc1ccc(/C=C/C(=O)c2ccc(C)cc2)c(CN2CCOCC2)c1O | – | 2.76 µM | 6.97 µM | – | – | – | – | –
CCOc1cc(O)c(C(=O)/C=C/c2sccc2C)cc1CN1CCOCC1 | 8.13 µM | 19.9 µM | – | – | 2060 µM | – | – | –
O=C(/C=C/c1ccccn1)c1cc(CN2CCOCC2)c(O)c(CN2CCOCC2)c1 | 2.52 µM | 14.8 µM | 18.9 µM | – | 190 µM | – | – | –

Second part, led by results:

IC50 (RAW264.7 [1]) | IC50 (Neutrophil [4]) | IC50 (Neutrophil [5]) | SMILES | inhibition at 30 µM (Neutrophil [2]) | IC50 (RAW264.7 [3]) | inhibition at 30 µM (Neutrophil [6]) | Activity (Neutrophil [7]) | T1/2 (Neutrophil [8])
6.06 µM | 15.8 µM | – | COc1cc(O)c(C(=O)/C=C/c2ccco2)cc1CN1CCOCC1 | 17.9% | 1440 µM | – | – | –
0.16 µM | – | – | O=C(/C=C/c1ccco1)c1ccc(O)c(CN2CCOCC2)c1 | – | 10 µM | 27.4% | 276.51 nM | 28.1 s
1.39 µM | 16.4 µM | 18.2 µM | Cc1ccsc1/C=C/C(=O)c1ccc(O)c(CN2CCOCC2)c1 | – | – | – | – | –
0.2 µM | 2.86 µM | – | COc1cc(O)c(C(=O)/C=C/c2ccccc2)cc1CN1CCOCC1 | – | 0.19 µM | – | – | –
2.21 µM | 3.39 µM | – | CC(C)Oc1ccc(C(=O)/C=C/c2cccs2)c(O)c1CN1CCOCC1 | – | 34 µM | – | – | –
1.73 µM | 12.6 µM | 21.2 µM | O=C(/C=C/c1ccccn1)c1ccc(O)c(CN2CCOCC2)c1O | – | 11.4 µM | – | – | –
0.82 µM | 23.5 µM | – | O=C(/C=C/c1cccnc1)c1ccc(O)c(CN2CCOCC2)c1 | 20.4% | 53.2 µM | – | – | –
0.29 µM | 3.35 µM | – | CCOc1cc(O)c(C(=O)/C=C/c2ccccc2)cc1CN1CCOCC1 | – | 1.6 µM | – | – | –
15.6 µM | 16.6 µM | – | O=C(/C=C/c1ccccc1)c1ccc(O)c(CN2CCOCC2)c1 | 9.32% | 35 µM | – | – | –
3.39 µM | 9.6 µM | 18.6 µM | Cc1ccsc1/C=C/C(=O)c1cccc(O)c1CN1CCOCC1 | – | 182 µM | – | – | –
3.41 µM | 15.2 µM | 20.9 µM | O=C(/C=C/c1ccccn1)c1ccc(O)c(CN2CCOCC2)c1 | – | 6.56 µM | – | – | –
– | 3.16 µM | 2.95 µM | COc1ccc(/C=C/C(=O)c2cccc(C)c2)c(CN2CCOCC2)c1O | – | – | – | – | –
16.5 µM | – | – | CCOc1cc(O)c(C(=O)/C=C/c2ccco2)cc1CN1CCOCC1 | – | 16.9 µM | 39.9% | – | –
1.28 µM | 25.6 µM | – | Cc1ccc(/C=C/C(=O)c2ccc(O)c(CN3CCOCC3)c2)o1 | – | 0.006 µM | – | – | –
2.3 µM | 2.81 µM | 5.19 µM | O=C(/C=C/c1ccccc1)c1cccc(O)c1CN1CCOCC1 | – | 9.95 µM | – | – | –
2.49 µM | 10.5 µM | 24.3 µM | O=C(/C=C/c1cccs1)c1cccc(O)c1CN1CCOCC1 | – | 12.7 µM | – | – | –
0.055 µM | 1.6 µM | 2.28 µM | O=C(/C=C/c1ccncc1)c1ccc(CN2CCOCC2)c(O)c1 | – | 110 µM | – | – | –
2.5 µM | 18.2 µM | – | O=C(/C=C/c1ccco1)c1cccc(O)c1CN1CCOCC1 | 39.7% | 17.2 µM | – | – | –
0.72 µM | 2.63 µM | 2.47 µM | O=C(/C=C/c1ccccn1)c1ccc(CN2CCOCC2)c(O)c1 | – | 78 µM | – | – | –
0.93 µM | – | – | CC(C)=CCOc1ccc(C(=O)/C=C/c2sccc2C)c(O)c1CN1CCOCC1 | – | 11 µM | 21.5% | – | –
0.47 µM | 25.4 µM | – | O=C(/C=C/c1cccs1)c1ccc(O)c(CN2CCOCC2)c1 | 19.3% | 6830 µM | – | – | –
0.23 µM | 5.96 µM | 6.66 µM | O=C(/C=C/c1cccnc1)c1ccc(CN2CCOCC2)c(O)c1 | – | – | – | – | –
1.73 µM | 0.68 µM | 0.95 µM | COc1ccc(C(=O)/C=C/c2ccccn2)c(O)c1CN1CCOCC1 | – | 10.8 µM | – | 208.65 nM | 8.43 s
0.018 µM | 1.66 µM | 1.44 µM | O=C(/C=C/c1ccccn1)c1ccc(CN2CCOCC2)c(O)c1CN1CCOCC1 | – | 24.3 µM | – | – | –
